Source: article PMC8897208 (Acta Pharmaceutica Sinica. B, 2021)

Assays:
SIRT6 [1] = biological target: T1, SIRT6 (Homo sapiens, UniProt Q8N6T7); test: Fluor de Lys; assay type: biochemical
Outline: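 Recombinant SIRT6 was expressed in E. coli BL21 in LB with 100 μg/mL ampicillin at 37 °C. Expression was induced with 0.5 mmol/L IPTG at OD600 0.8, then grown 18 h at 16 °C and purified by an earlier method.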

SIRT6 [2] = biological target: T1, SIRT6; test: In vitro nucleosome deacetylation assay; assay type: biochemical; details: 10 mmol/L, H3K9Ac and H3K18Ac, Western blot
Outline: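 Nucleosomes were isolated from HeLa cells and deacetylated in vitro by SIRT6 in the presence of NAD+. H3K9Ac and H3K18Ac were detected by Western blot.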

T1 sequence (Q8N6T7 whole entry): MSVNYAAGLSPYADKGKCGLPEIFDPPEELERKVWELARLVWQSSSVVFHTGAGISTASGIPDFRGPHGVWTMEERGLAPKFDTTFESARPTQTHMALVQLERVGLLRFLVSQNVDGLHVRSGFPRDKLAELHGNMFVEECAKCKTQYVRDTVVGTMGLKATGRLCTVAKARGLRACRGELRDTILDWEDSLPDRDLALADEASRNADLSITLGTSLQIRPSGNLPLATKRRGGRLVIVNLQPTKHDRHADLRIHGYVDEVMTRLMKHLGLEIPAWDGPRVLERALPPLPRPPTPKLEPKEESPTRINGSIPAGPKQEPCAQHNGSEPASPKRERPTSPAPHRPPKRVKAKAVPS

IC50 (SIRT6 [1]) [µM] | inhibition ratio at 50 μmol/L (SIRT6 [1]; FDL assay, substrate Ac-RHKK-Ac-AMC, 50 μmol/L compound) [%] | inhibition of SIRT6 deacetylation on nucleosomes (SIRT6 [2]) | SMILES
26.8 | 64.18 | – | Nc1nonc1-n1cc(C(=O)N/N=C/c2ccccc2O)nn1 [JYQ-1]
– | – | weak inhibition | NC(=O)c1cccnc1 [nicotinamide, reference compound]
